# Only some compounds are listed: those with a hit (about 2.6% of all), similar ones and a draw of the others.
# SENP7 block – blocks the human protease SENP7 | Q9BQF6 | recombinant SENP7, Z-RLRGG-aminoluciferin luminescence, 40 min | inhibition, % at 5 µM | 330,000 compounds, 1.5% hits | AID 434973;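 active = inhibition above about 50% at the single test dose, limit read from the data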;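 also: plate controls were DMSO with enzyme for no effect and no enzyme buffer wells for full effect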
# Target sequence (Q9BQF6 706-1050 limits assumed): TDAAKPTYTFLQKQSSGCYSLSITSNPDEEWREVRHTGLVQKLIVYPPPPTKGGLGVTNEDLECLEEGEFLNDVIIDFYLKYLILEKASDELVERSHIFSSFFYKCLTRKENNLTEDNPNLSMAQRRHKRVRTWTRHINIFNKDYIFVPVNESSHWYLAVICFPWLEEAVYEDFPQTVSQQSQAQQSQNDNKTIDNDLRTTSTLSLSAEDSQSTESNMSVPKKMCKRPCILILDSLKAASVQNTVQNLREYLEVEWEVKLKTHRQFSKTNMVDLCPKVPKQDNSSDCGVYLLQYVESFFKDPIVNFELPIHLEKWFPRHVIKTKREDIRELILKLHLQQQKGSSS
# Platelet DG rel – platelet dense granule release activity | human platelet-rich plasma, SFLLRN dense granule ATP release, luminescence | inhibition, %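 (compounds screened at 7.5 µM in platelet-rich plasma)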 | 300,000 compounds, 0.22% hits;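 active = mean replicate score, as percent of positive control, at or above 50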
# SENP8 block-1 – SENP8 protease inhibition | Q96LD8 | purified SENP8, Z-RLRGG-aminoluciferin cleavage, luminescence | inhibition, % at 10 µM | 330,000 compounds, 1.2% hits | AID 2540; in the data active = inhibition above about 50%
# SENP6 inh – SENP6 protease inhibition; Recombinant SENP6 catalytic domain, aminoluciferin luminescence; inhibition, % at 10 µM; 330,000 compounds, 1.8% hits; AID 2599;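 active = inhibition above about 50% at the single tested dose, limit read from the data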;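 also: plate controls were DMSO wells with enzyme for no effect and DMSO wells lacking enzyme for full effect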
# SENP1 inh – SENP1 (human) catalytic domain inhibition | Q9P0U3 | recombinant SENP1 catalytic domain, CyPet-SUMO1-YPet FRET cleavage | inhibition, % at 10 µM | 360,000 compounds, 0.21% hits;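 active = inhibition at least 30% at 10 µM, raw YFP signal under a set limit, fluorescence ratio 0.5 to 1.5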;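 also: 0% = enzyme with DMSO and 100% = no enzyme wells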
# Target sequence (Q9P0U3 419-644 limits assumed): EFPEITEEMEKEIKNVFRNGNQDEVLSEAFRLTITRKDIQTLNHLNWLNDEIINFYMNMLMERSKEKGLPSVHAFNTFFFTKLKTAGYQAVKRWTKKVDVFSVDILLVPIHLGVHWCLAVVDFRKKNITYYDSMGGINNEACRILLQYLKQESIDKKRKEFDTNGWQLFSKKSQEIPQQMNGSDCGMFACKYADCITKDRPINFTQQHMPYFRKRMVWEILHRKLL
#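 Material: hSENP1 catalytic domain, recombinant; medium: Tris pH 8 with BME, BSA, NP40 and catalase; compound: single concentration of 10 µM compound, 0.5% DMSO final; technique: FRET read of cyan and yellow fluorescence; timing: 50 min enzyme reaction, room temperature, light-protected; reagent: SFCypet-SUMO1-SFYpet substrate at 25 nM; control set: no-enzyme low, enzyme-DMSO high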
# SENP8 block-2 – blocks human SENP8 cleavage of Nedd8 substrate; AID 602440; recombinant SENP8, Nedd8 substrate fluorescence; Q96LD8; 360,000 compounds, 0.64% hits; inhibition, % at 20 µM; in the data active = inhibition mostly above about 40%, no sharp cut-off; inactive = mostly below about 27%
# SENP8 confirm – confirmation of human SENP8 protease inhibitors; shares compounds with SENP7 block; Recombinant SENP8, Z-RLRGG-aminoluciferin luminescence, 60 min; inhibition, % at 12.5 µM; 6,200 compounds, 40% hits; AID 488912;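 active = mean inhibition across replicates above about 50%, limit read from the data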
# SENP6 conf – human SENP6 inhibition, confirmed; 6,200 compounds, 58% hits; shares compounds with SENP7 block; AID 488915; recombinant SENP6, Z-RLRGG-aminoluciferin luminescence; inhibition, % at 12.5 µM
# SENP7 conf – confirmation of human SENP7 protease inhibitors | shares compounds with SENP7 block | inhibition, % at 12.5 µM | recombinant SENP7, Z-RLRGG-aminoluciferin luminescence, 40 min | AID 488917 | 6,200 compounds, 69% hits
# Casp3 SENP sel – selectivity test for SENP inhibitors: human caspase-3 inhibition; shares compounds with SENP7 block; purified caspase-3, Z-DEVD-aminoluciferin luminescence, 60 min; 6,200 compounds, 60% hits; inhibition, % at 12.5 µM;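 active = mean inhibition above about 50%, limit read from the data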;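 also: plate controls were enzyme with DMSO for no effect and wells without caspase-3 for full effect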
# SENP luc ctr – counter-screen for SENP inhibitors: luminescence interference; inhibition, % at 12.5 µM; Pre-incubated SENP8/Z-RLRGG-aminoluciferin, luciferase luminescence interference; 6,200 compounds, 39% hits; shares compounds with SENP7 block; AID 488919;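 active = mean inhibition above about 50% when retested at one dose, limit read from the data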;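 also: plate controls were DMSO wells with completed reaction for no effect and substrate without enzyme for full effect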
# * = called active by the depositor; · = no result shown.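 The calls were made as follows, unless noted: active = mean inhibition above about 50% in the one-dose retest (limit read from the data); inactive = the rest.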
SMILES,SENP7 block,Platelet DG rel,SENP8 block-1,SENP6 inh,SENP1 inh,SENP8 block-2,SENP8 confirm,SENP6 conf,SENP7 conf,Casp3 SENP sel,SENP luc ctr
COc1ccc(C(=O)Nc2cc(Cl)ccc2OC(=O)c2ccc(OC)cc2)cc1,54.7*,2.1,32.9,57.5*,2.6,3.6,10.7,12.0,34.7,53.8*,16.4
Fc1ccc(-c2csc(Nc3ccccn3)n2)cc1,89.7*,9.5,83.5*,86.9*,-2.1,7.8,91.2*,92.2*,99.8*,70.1*,58.4*
Cc1cccc(/C(N)=N/OC(=O)c2ccoc2C)c1,98.4*,36.9,94.3*,96.8*,0.8,14.5,96.8*,97.2*,101.7*,97.3*,95.5*
CC(C)Oc1ccc(NC(=O)Oc2ccccc2)cc1,-0.8,43.1,79.9*,88.0*,-2.5,12.6,0.8,100.0*,103.4*,98.4*,93.5*
Cc1ccc(N/C=C/C(=O)c2cccs2)cc1,93.2*,51.6*,94.2*,92.8*,-37.0,-163.3,79.3*,97.2*,101.2*,95.0*,69.8*
O=C(CSc1nnc(-c2ccncc2)n1Cc1ccco1)Nc1ccccc1Cl,3.3,-4.2,-5.1,11.4,-0.1,17.6,·,·,·,·,·
O=C(Nc1cccc(Cl)c1)c1ccc2ncsc2c1,62.1*,8.5,48.9,56.6*,0.8,9.1,60.1*,59.6*,86.1*,51.3*,67.7*
Cc1cc(C(=O)OCC(=O)N2CCC(c3ccccc3)=N2)ccc1[N+](=O)[O-],-2.8,-2.8,-13.0,-8.4,2.2,21.4,·,·,·,·,·
COc1ccc(C(=O)Nc2nc3ccccc3[nH]2)cc1,97.3*,-2.6,92.6*,96.7*,-0.8,1.9,7.5,95.1*,101.2*,96.1*,59.6*
O=C(NC1CCN(Cc2ccccc2)CC1)c1cc(S(=O)(=O)N2CCOCC2)ccc1Cl,·,·,·,·,0.0,11.0,·,·,·,·,·
COc1ccccc1NS(=O)(=O)c1cccc(-n2c(O)c(C=Nc3ccccc3C(=O)O)c3ccccc3c2=O)c1,6.4,-6.2,21.4,51.6*,-68.0,2.3,40.8,37.9,36.6,17.9,3.9
COc1ccc2oc(C(=O)Nc3nc(C)cs3)c(C)c2c1,60.8*,·,43.4,46.0,-27.8,-347.8,17.0,37.0,72.3*,54.8*,34.0
Cc1ccc(N(CC(=O)N(C)Cc2ccccc2)S(C)(=O)=O)cc1C,4.1,-11.4,-4.9,-1.7,2.4,14.6,·,·,·,·,·
Cc1ccc(C(=O)O/N=C(\N)c2ccccn2)cc1,101.5*,103.7*,97.7*,99.3*,4.0,8.9,98.7*,99.4*,102.5*,98.5*,87.7*
Cc1cc2cc(CN(Cc3ccc4c(c3)OCO4)Cc3nnnn3C3CCCC3)c(=O)[nH]c2cc1C,4.4,6.6,-13.4,-10.7,1.7,-34.9,·,·,·,·,·
NS(=O)(=O)c1cccc(NC(=O)COC(=O)c2ccccc2SCC(=O)N2CCCC2)c1,0.1,·,0.2,-9.0,-7.7,-29.3,·,·,·,·,·
O=C(NC1=NCCS1)c1ccccc1Cl,-5.6,-0.5,-0.2,-7.6,-0.9,16.8,·,·,·,·,·
Cc1ccc(NC(=O)c2cnccn2)nc1,38.7,-4.1,7.6,48.2,-0.1,16.3,·,·,·,·,·
CC1(C(=O)NCCCNc2ncc(C(F)(F)F)cc2Cl)C=CC2(CCCCC2)N1C(=O)c1ccccc1 (centres undefined),-6.5,-2.4,14.3,-1.7,·,·,·,·,·,·,·
COc1cc(OC)cc(C(=O)Nc2cccc3cccnc23)c1,9.2,-3.3,-19.9,-4.8,5.2,12.1,·,·,·,·,·
COc1cccc(CN(C)C(=O)c2cc(S(=O)(=O)NC3CCCCC3)ccc2C)c1OC,-1.4,·,-5.9,8.2,-0.5,-1.7,·,·,·,·,·
O=C(c1cc(-c2ccc(Br)cc2)on1)N1CCCCCC1,15.7,0.8,-13.4,-2.1,0.6,13.1,·,·,·,·,·
N#CC1(NC(=O)COC(=O)c2ccccc2[N+](=O)[O-])CCCCC1,-1.5,-2.5,0.4,-4.4,2.3,2.7,·,·,·,·,·
O=C(O)c1cccc(COc2ccc3c(c2)CCC3)c1,98.9*,-2.2,97.2*,97.0*,0.6,25.1,10.6,100.9*,103.6*,98.9*,99.6*
Cc1ccc(C)c(C(O)c2ncc(-c3ccc(F)cc3)[nH]2)c1 (centres undefined),·,·,·,·,-0.7,17.2,·,·,·,·,·
SMILES,SENP7 block,Platelet DG rel,SENP8 block-1,SENP6 inh,SENP1 inh,SENP8 block-2,SENP8 confirm,SENP6 conf,SENP7 conf,Casp3 SENP sel,SENP luc ctr
O=C(Nc1nc2c(F)cc(F)cc2s1)c1ccc([N+](=O)[O-])o1,32.4,3.0,69.3*,72.6*,-8.6,5.7,-23.9,-12.9,-2.9,-4.7,-2.8
O=C(NC1=NCCS1)c1csc2ccccc12,72.6*,0.5,60.3*,80.7*,1.0,-0.7,4.2,68.5*,89.4*,77.9*,73.6*
CC(C)=CC(=O)Nc1ccccc1C(N)=O,1.5,1.7,-3.1,-30.9,0.1,2.4,·,·,·,·,·
COc1ccc(/C=C/c2nc3ccccc3c(=O)o2)cc1,77.8*,33.5,84.1*,89.8*,-0.2,-329.0,71.0*,71.3*,83.1*,62.8*,65.2*
O=C(OCc1cn([C@@H]2CN(Cc3cccs3)[C@@H](c3ccccc3)C[C@H]2O)nn1)c1ccccc1,·,·,·,·,-1.0,18.3,·,·,·,·,·
CCN1C[C@@H]2[C@@H]3C(=O)N(Cc4ccccc4)C(=O)[C@@H]3[C@](CC)(C(=O)OC)N2C1=NCc1ccccc1,·,·,·,·,1.2,-1.9,·,·,·,·,·
COC(=O)c1ccccc1NC(=O)Nc1ccc(C(=O)N2CCCC2)cc1,9.2,-7.1,10.6,13.4,-1.5,14.1,·,·,·,·,·
CC1=NN(C(=O)c2ccncc2)C(=O)C1N=Nc1ccc2ccccc2c1 (centres undefined),·,·,·,·,16.2,34.2,·,·,·,·,·
OC[C@@H]1CN(CCN2CCOCC2)C[C@H](n2cnc3c(Nc4ccccc4)ncnc32)O1,·,·,·,·,2.0,22.4,·,·,·,·,·
O=C(Nc1ccc2c(c1)CCC2)c1ccccc1F,79.7*,-14.9,70.2*,92.0*,-0.1,32.7,11.2,85.9*,98.9*,85.2*,84.7*
CCOc1cc(CNc2ccc3cn[nH]c3c2)ccc1OC,58.6*,8.6,53.1*,67.9*,-77.8,-213.4,10.3,41.1,5.3,-0.4,-4.5
CCN(Cc1nc2cc(Cl)ccc2c(=O)[nH]1)C(=O)c1cc(C2CC2)nn1-c1ccccc1,-0.4,·,-4.3,-10.8,-9.3,2.7,·,·,·,·,·
COc1ccc(N(CC(=O)NCc2ccc3c(c2)OCO3)S(C)(=O)=O)cc1OC,93.8*,-10.0,-5.6,-11.6,-0.4,5.1,2.3,0.1,-2.4,-2.5,-2.5

# Source: PubChem BioAssay
